Laboratory results taken from ChEMBL document CHEMBL5303300, “EUbOPEN Chemogenomics Library - Multiplex” (2023).
“And” between values parts separate entries of the source, which are not always exact repeats. Equal values may be shown once.

Columns and labels:
HEK-293T = test: Multiplex assay against HEK293T; type: toxicity, cell-based; conditions: human, number of replicates 2
How it was run: (§1)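 At seeding, live cells were stained with Hoechst33342, BioTracker Green Microtubule Cytoskeleton Dye, MitoTracker Red and Annexin V Alexa Fluor 680. After compound addition they were imaged on a CQ1 microscope at 37°C and 5% CO2, and CellPathfinder machine-learning gating sorted them into Hoechst high-intensity objects or normal cells, with normal cells further split into healthy, pyknosed or fragmented nuclei and pyknosed cells into mitotic or apoptotic. Tubulin, mitochondrial-mass and membrane-permeability phenotypes are given as per cents of cells with healthy nuclei.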

Fibroblast = test: Multiplex assay against human fibroblast; type: toxicity, cell-based; conditions: number of replicates 2; how it was run: as §1
[1] = 12 h, 1 µM, compound concentration 1 uM
[2] = 12 h, 10 µM, compound concentration 10 uM
[3] = 24 h, 1 µM, compound concentration 1 uM
[4] = 24 h, 10 µM, compound concentration 10 uM
[5] = 48 h, 1 µM, compound concentration 1 uM
[6] = 48 h, 10 µM, compound concentration 10 uM

SMILES: Cc1cccc(S(=O)(=O)N(C)[C@H](C)CCN2CCC(C)CC2)c1.Cl
- Population Apoptotic (%) (HEK-293T; [1]): 51% and 50%
- Population Fragmented Nuclei (%) (HEK-293T; [1]): 4% and 1%
- Population Healthy Nuclei (%) (HEK-293T; [1]): 81% and 80%
- Population Hoechst High Intensity Objects (%) (HEK-293T; [1]): 5% and 6%
- Population Membrane Permeable-Phenotype (%) (HEK-293T; [1]): 4% and 6%
- Population Mitochondria Different-Phenotype (%) (HEK-293T; [1]): 16%
- Population Mitotic Cells (%) (HEK-293T; [1]): 48% and 50%
- Population Normal (%) (HEK-293T; [1]): 94% and 93%
- Population Pyknosed Nuclei (%) (HEK-293T; [1]): 13% and 17%
- Population Tubulin-Different-Phenotype (%) (HEK-293T; [1]): 61% and 51%
- Total Cell Count (HEK-293T; [1]): 635 and 449
- Population Apoptotic (%) (HEK-293T; [2]): 52% and 62%
- Population Fragmented Nuclei (%) (HEK-293T; [2]): 4% and 3%
- Population Healthy Nuclei (%) (HEK-293T; [2]): 81% and 74%
- Population Hoechst High Intensity Objects (%) (HEK-293T; [2]): 7% and 9%
- Population Membrane Permeable-Phenotype (%) (HEK-293T; [2]): 3% and 4%
- Population Mitochondria Different-Phenotype (%) (HEK-293T; [2]): 24% and 29%
- Population Mitotic Cells (%) (HEK-293T; [2]): 47% and 37%
- Population Normal (%) (HEK-293T; [2]): 92% and 90%
- Population Pyknosed Nuclei (%) (HEK-293T; [2]): 14% and 22%
- Population Tubulin-Different-Phenotype (%) (HEK-293T; [2]): 70% and 65%
- Total Cell Count (HEK-293T; [2]): 550 and 400
- Population Apoptotic (%) (HEK-293T; [3]): 45% and 63%
- Population Fragmented Nuclei (%) (HEK-293T; [3]): 6% and 2%
- Population Healthy Nuclei (%) (HEK-293T; [3]): 85% and 82%
- Population Hoechst High Intensity Objects (%) (HEK-293T; [3]): 6% and 9%
- Population Membrane Permeable-Phenotype (%) (HEK-293T; [3]): 4%
- Population Mitochondria Different-Phenotype (%) (HEK-293T; [3]): 7% and 10%
- Population Mitotic Cells (%) (HEK-293T; [3]): 54% and 36%
- Population Normal (%) (HEK-293T; [3]): 93% and 90%
- Population Pyknosed Nuclei (%) (HEK-293T; [3]): 8% and 15%
- Population Tubulin-Different-Phenotype (%) (HEK-293T; [3]): 36% and 37%
- Total Cell Count (HEK-293T; [3]): 943 and 563
- Population Apoptotic (%) (HEK-293T; [4]): 64% and 54%
- Population Fragmented Nuclei (%) (HEK-293T; [4]): 4% and 3%
- Population Healthy Nuclei (%) (HEK-293T; [4]): 79% and 83%
- Population Hoechst High Intensity Objects (%) (HEK-293T; [4]): 9% and 6%
- Population Membrane Permeable-Phenotype (%) (HEK-293T; [4]): 4% and 3%
- Population Mitochondria Different-Phenotype (%) (HEK-293T; [4]): 15% and 9%
- Population Mitotic Cells (%) (HEK-293T; [4]): 35% and 45%
- Population Normal (%) (HEK-293T; [4]): 90% and 93%
- Population Pyknosed Nuclei (%) (HEK-293T; [4]): 16% and 12%
- Population Tubulin-Different-Phenotype (%) (HEK-293T; [4]): 50% and 49%
- Total Cell Count (HEK-293T; [4]): 552 and 801
- Population Apoptotic (%) (HEK-293T; [5]): 15% and 36%
- Population Fragmented Nuclei (%) (HEK-293T; [5]): 10% and 7%
- Population Healthy Nuclei (%) (HEK-293T; [5]): 84% and 86%
- Population Hoechst High Intensity Objects (%) (HEK-293T; [5]): 8% and 6%
- Population Membrane Permeable-Phenotype (%) (HEK-293T; [5]): 5% and 3%
- Population Mitochondria Different-Phenotype (%) (HEK-293T; [5]): 0% and 3%
- Population Mitotic Cells (%) (HEK-293T; [5]): 85% and 63%
- Population Normal (%) (HEK-293T; [5]): 91% and 93%
- Population Pyknosed Nuclei (%) (HEK-293T; [5]): 4% and 5%
- Population Tubulin-Different-Phenotype (%) (HEK-293T; [5]): 16% and 20%
- Total Cell Count (HEK-293T; [5]): 2361 and 1220
- Population Apoptotic (%) (HEK-293T; [6]): 39% and 41%
- Population Fragmented Nuclei (%) (HEK-293T; [6]): 11% and 10%
- Population Healthy Nuclei (%) (HEK-293T; [6]): 83%
- Population Hoechst High Intensity Objects (%) (HEK-293T; [6]): 9% and 8%
- Population Membrane Permeable-Phenotype (%) (HEK-293T; [6]): 7%
- Population Mitochondria Different-Phenotype (%) (HEK-293T; [6]): 1% and 3%
- Population Mitotic Cells (%) (HEK-293T; [6]): 60% and 58%
- Population Normal (%) (HEK-293T; [6]): 90% and 91%
- Population Pyknosed Nuclei (%) (HEK-293T; [6]): 5%
- Population Tubulin-Different-Phenotype (%) (HEK-293T; [6]): 27%
- Total Cell Count (HEK-293T; [6]): 1730 and 1106
- Population Apoptotic (%) (Fibroblast; [1]): 34% and 44%
- Population Fragmented Nuclei (%) (Fibroblast; [1]): 11% and 9%
- Population Healthy Nuclei (%) (Fibroblast; [1]): 67% and 73%
- Population Hoechst High Intensity Objects (%) (Fibroblast; [1]): 0%
- Population Membrane Permeable-Phenotype (%) (Fibroblast; [1]): 8% and 4%
- Population Mitochondria Different-Phenotype (%) (Fibroblast; [1]): 1% and 3%
- Population Mitotic Cells (%) (Fibroblast; [1]): 65% and 55%
- Population Normal (%) (Fibroblast; [1]): 100%
- Population Pyknosed Nuclei (%) (Fibroblast; [1]): 20% and 17%
- Population Tubulin-Different-Phenotype (%) (Fibroblast; [1]): 16% and 10%
- Total Cell Count (Fibroblast; [1]): 140 and 163
- Population Apoptotic (%) (Fibroblast; [2]): 42% and 46%
- Population Fragmented Nuclei (%) (Fibroblast; [2]): 16% and 8%
- Population Healthy Nuclei (%) (Fibroblast; [2]): 70% and 80%
- Population Hoechst High Intensity Objects (%) (Fibroblast; [2]): 0%
- Population Membrane Permeable-Phenotype (%) (Fibroblast; [2]): 6% and 4%
- Population Mitochondria Different-Phenotype (%) (Fibroblast; [2]): 2% and 1%
- Population Mitotic Cells (%) (Fibroblast; [2]): 57% and 53%
- Population Normal (%) (Fibroblast; [2]): 100%
- Population Pyknosed Nuclei (%) (Fibroblast; [2]): 13% and 10%
- Population Tubulin-Different-Phenotype (%) (Fibroblast; [2]): 35% and 13%
- Total Cell Count (Fibroblast; [2]): 187 and 145
- Population Apoptotic (%) (Fibroblast; [3]): 50% and 54%
